Measured values reported in ChEMBL document CHEMBL4028864 (J Med Chem, 2017).

Tests used:
OPM-2 = assay: Antiproliferative activity against human OPM2 cells assessed as cell viability at 10 uM after 48 hrs by CellTiter-Glo luminescent assay relative to control; assay type: functional
MV4-11 = assay: Antiproliferative activity against human MV4-11 cells assessed as cell viability at 10 uM after 48 hrs by CellTiter-Glo luminescent assay relative to control; assay type: functional
MOLM-14 = assay: Antiproliferative activity against human MOLM14 cells assessed as cell viability at 10 uM after 48 hrs by CellTiter-Glo luminescent assay relative to control; assay type: functional
KMS-12-BM = assay: Antiproliferative activity against human KMS-12-BM cells assessed as cell viability at 10 uM after 48 hrs by CellTiter-Glo luminescent assay relative to control; assay type: functional
MDA-MB-231 = assay: cells; assay type: functional, cell-based; conditions: Homo sapiens, MDA-MB-231, 72 h
HCT-116 = assay: Antiproliferative activity against human HCT116 cells after 72 hrs by MTT assay; assay type: functional, cell-based; conditions: HCT-116, 72 h
MCF7 = assay: cells; assay type: functional, cell-based; conditions: Homo sapiens, MCF7, 72 h
HEL 92.1.7 = assay: cells; assay type: functional, cell-based; conditions: Homo sapiens, HEL 92.1.7, 36 h
[1] = target: T1, Tyrosine-protein kinase JAK2 (Homo sapiens, UniProt O60674); assay: Binding affinity to N-terminal His tagged human recombinant JAK2 (1014 to 1132 residues) expressed in Escherichia coli after 300 mins by LC/MS analysis; conditions: read-out: Kd(app)
T1 sequence (O60674 whole entry, the tested form may be a part): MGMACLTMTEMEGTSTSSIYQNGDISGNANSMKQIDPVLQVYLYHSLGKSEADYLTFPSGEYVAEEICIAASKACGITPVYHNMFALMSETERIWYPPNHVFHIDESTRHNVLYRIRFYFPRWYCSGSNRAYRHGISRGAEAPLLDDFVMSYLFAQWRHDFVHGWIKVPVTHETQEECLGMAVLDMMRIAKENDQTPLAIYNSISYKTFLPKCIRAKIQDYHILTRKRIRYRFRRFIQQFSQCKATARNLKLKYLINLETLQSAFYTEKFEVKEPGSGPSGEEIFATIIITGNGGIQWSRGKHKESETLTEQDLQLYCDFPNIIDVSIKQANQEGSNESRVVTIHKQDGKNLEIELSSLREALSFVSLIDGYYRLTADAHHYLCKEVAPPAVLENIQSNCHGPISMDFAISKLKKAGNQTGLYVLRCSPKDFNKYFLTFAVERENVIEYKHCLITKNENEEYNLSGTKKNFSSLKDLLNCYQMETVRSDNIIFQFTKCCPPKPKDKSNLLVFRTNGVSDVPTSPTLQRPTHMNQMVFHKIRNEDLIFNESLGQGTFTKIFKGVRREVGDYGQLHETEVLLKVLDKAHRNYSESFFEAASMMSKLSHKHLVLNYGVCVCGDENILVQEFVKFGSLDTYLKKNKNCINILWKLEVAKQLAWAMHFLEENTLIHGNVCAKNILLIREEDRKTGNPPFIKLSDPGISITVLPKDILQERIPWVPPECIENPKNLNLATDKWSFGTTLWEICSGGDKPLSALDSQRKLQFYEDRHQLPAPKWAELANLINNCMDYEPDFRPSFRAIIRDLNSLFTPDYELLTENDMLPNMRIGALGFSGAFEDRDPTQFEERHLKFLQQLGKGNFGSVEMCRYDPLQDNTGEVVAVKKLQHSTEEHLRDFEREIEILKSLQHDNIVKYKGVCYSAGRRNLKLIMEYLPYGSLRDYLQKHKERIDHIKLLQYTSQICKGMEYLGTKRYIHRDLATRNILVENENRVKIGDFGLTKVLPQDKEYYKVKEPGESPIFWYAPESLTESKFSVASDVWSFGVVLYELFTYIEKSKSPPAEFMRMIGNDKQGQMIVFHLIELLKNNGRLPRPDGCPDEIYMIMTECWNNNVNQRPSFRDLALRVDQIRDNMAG
Summary of the method: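 JAK2 in Tris/glycerol/urea storage buffer was exchanged into sodium phosphate/NaCl pH 7.5 and immobilized on periodate-oxidized diol silica (Schiff base, NaBH3CN, 116 h, 4 °C), then packed into a 35 × 0.5 mm column. Compounds were run at 10 μM final (50 μM for one analyte) in 20 mM ammonium acetate pH 6.8 at 20 μL/min. Detection was by SIM [M+H]+, with DMSO as void marker. Retention time was taken from the EIC peak apex, n = 3, with runs up to 300 min.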

Histone deacetylase 1 = Histone deacetylase 1 (Homo sapiens, UniProt Q13547); assay: Inhibition of C-terminal FLAG His tagged full length human recombinant HDAC1 (1 to 482 residues) expressed in baculovirus infected sf21 cells using RHKKAc as substrate in presence of ATP
Chain of Histone deacetylase 1 (Q13547 whole entry, the tested form may be a part): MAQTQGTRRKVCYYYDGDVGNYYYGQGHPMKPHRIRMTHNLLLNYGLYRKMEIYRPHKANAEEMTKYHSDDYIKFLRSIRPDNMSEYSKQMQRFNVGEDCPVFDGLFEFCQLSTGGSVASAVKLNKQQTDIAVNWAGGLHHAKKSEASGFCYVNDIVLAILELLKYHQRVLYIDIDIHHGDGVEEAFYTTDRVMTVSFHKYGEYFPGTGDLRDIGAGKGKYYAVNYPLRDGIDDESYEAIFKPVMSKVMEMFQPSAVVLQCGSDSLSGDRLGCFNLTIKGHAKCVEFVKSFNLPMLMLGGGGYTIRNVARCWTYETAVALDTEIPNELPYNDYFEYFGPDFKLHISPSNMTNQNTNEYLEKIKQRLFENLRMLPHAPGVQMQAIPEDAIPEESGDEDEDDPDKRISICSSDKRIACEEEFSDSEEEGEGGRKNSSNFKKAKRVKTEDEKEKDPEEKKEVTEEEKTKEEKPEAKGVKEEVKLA

PC-3 = assay: cells; assay type: functional, cell-based; conditions: Homo sapiens, PC-3, 72 h
[2] = target: T2, Protein deacetylase HDAC6 (Homo sapiens, UniProt Q9UBN7); assay: Inhibition of N-terminal GST tagged human HDAC6 (1 to 1215 residues) expressed in baculovirus infected insect cells using RHKKAc as substrate in presence of ATP
T2 sequence (Q9UBN7 whole entry): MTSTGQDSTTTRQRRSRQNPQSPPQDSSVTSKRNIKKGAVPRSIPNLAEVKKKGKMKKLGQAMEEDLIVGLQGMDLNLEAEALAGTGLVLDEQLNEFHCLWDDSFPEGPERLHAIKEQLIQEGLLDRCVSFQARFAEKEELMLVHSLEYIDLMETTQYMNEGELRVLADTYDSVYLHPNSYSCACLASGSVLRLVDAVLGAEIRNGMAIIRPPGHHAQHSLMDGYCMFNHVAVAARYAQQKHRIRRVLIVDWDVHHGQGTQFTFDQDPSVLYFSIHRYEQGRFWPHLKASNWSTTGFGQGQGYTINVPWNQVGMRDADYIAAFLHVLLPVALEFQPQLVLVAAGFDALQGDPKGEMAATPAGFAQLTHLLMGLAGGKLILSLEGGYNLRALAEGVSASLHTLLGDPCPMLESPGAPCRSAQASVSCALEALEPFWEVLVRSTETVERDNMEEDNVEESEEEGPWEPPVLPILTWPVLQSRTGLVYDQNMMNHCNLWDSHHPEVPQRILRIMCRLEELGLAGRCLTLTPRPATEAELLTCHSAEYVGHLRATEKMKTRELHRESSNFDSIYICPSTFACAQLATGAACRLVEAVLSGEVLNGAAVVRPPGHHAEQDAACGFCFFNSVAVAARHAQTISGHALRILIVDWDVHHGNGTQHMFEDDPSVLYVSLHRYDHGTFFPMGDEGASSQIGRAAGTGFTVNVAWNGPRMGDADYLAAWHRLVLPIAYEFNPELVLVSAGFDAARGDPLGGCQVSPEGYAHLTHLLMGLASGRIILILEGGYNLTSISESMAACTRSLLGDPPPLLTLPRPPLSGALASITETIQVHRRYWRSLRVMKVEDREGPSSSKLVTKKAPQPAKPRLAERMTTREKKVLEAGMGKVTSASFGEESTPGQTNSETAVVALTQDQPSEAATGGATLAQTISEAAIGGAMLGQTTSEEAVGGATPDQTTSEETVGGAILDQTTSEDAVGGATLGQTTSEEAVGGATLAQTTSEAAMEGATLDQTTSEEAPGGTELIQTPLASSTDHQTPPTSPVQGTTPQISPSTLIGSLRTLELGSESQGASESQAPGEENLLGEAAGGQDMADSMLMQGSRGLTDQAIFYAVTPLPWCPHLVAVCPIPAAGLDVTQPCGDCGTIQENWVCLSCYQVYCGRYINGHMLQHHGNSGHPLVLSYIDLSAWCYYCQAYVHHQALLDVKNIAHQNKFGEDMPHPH

[3] = target: T1, Tyrosine-protein kinase JAK2; assay: Inhibition of human JAK2 using poly[Glu:Tyr] as substrate in presence of [gamma-33P]-ATP
HL-60 = assay: Antiproliferative activity against human HL60 cells; assay type: functional, cell-based
Jurkat = assay: cells; assay type: functional, cell-based; conditions: Homo sapiens

IC50 (MDA-MB-231) | IC50 (HCT-116) | IC50 (MCF7) | IC50 (HEL 92.1.7) | Kd [1] | IC50 (Histone deacetylase 1) | IC50 (PC-3) | IC50 [2] | IC50 [3] | IC50 (HL-60) | IC50 (Jurkat) | SMILES | Activity (OPM-2) | Activity (MV4-11) | Activity (MOLM-14) | Activity (KMS-12-BM)
– | – | – | – | – | – | – | – | – | – | – | N#CC[C@H](C1CCCC1)n1cc(-c2ncnc3[nH]ccc23)cn1 [RUXOLITINIB] | 74% | 52% | 73% | 59%
13.3 µM | 25.3 µM | 14.4 µM | > 4 µM | 0.2 µM | 2.65 µM | 17 µM | 0.148 µM | 0.502 µM | > 10 µM | > 4 µM | O=C(/C=C/c1ccc(NCCCn2cc(-c3ncnc4[nH]ccc34)cn2)cc1)NO | – | – | – | –
